Source: ChEMBL document CHEMBL4145612, “Phenolic Constituents Isolated from the Twigs of Cinnamomum cassia and Their Potential Neuroprotective Effects” (J Nat Prod, 2018)

Each molecule was assayed on SH-SY5Y (assay: Neuroprotective activity against tunicamycin-induced cell death in human SH-SY5Y cells pretreated for 6 hrs followed by tunicamycin addition measured after 48 hrs by MTT assay).
Assay type: functional, cell-based
Method in brief: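 SH-SY5Y cells grown in DMEM/High Glucose:F12 (1:1) with 10% FBS at 37 °C, 5% CO2, seeded 4 × 10^3/well and left 12 h. Compounds given at 25, 50 and 100 μM for 6 h, then tunicamycin added for 48 h. Medium replaced; MTT 0.5 mg/mL final, 4 h at 37 °C; absorbance 570 nm. Salubrinal 40 μM as positive control; three independent experiments, means ± SEM; EC50 derived.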
In the case of COc1ccc([C@@H]2C(=O)OC[C@H]2c2ccc(O)c(OC)c2)cc1, the Activity is reported as “Dose-dependent effect” and the EC50 is reported as 21 to 75 µM.
COc1ccc([C@@H]2C(=O)OC[C@H]2c2ccc3c(c2)OCO3)cc1 was tested, and the Activity was “Dose-dependent effect” and the EC50 was 21 to 75 µM.
With COc1cc([C@H](OC)[C@@H]2CO[C@@H](c3cc(OC)c(O)c(OC)c3)[C@@H]2COC(C)=O)cc(OC)c1O the Activity was “Dose-dependent effect” and the EC50 was 21 to 75 µM.
With O=C(CCc1ccccc1)OC/C=C/c1ccccc1 the Activity was “Dose-dependent effect” and the EC50 was 21 to 75 µM.
OC[C@H]1O[C@@H](OC/C=C/c2ccccc2)[C@H](O)[C@@H](O)[C@@H]1O was tested, and the Activity was “Dose-dependent effect” and the EC50 was 21 to 75 µM.
C=CCc1cc(O)c(-c2c(OC)cc([C@H]3OO[C@H]3CO)cc2OC)c(OC)c1 was tested, and the Activity was “Dose-dependent effect” and the EC50 was 21 to 75 µM.
For C=CCc1cc(O)c(-c2c(OC)cc([C@@H]3OO[C@@H]3CO)cc2OC)c(OC)c1, the Activity was “Dose-dependent effect” and the EC50 was 21 to 75 µM.
In the case of O=C1OC[C@@H](c2ccc(O)c(O)c2)[C@@H]1c1ccc(O)cc1, the Activity is reported as “Dose-dependent effect” and the EC50 is reported as 21 to 75 µM.
